Measured values gathered from unrelated publications.
Protocols differ between the studies behind these lines.
JAK1 JH1: Tyrosine-protein kinase JAK1, JH1 (JAK1, Homo sapiens, UniProt P23458)
JAK1 JH2: Tyrosine-protein kinase JAK1, JH2 (JAK1, Homo sapiens, UniProt P23458)
JAK1: Tyrosine-protein kinase JAK1 (JAK1, Homo sapiens, UniProt P23458)

F[C@@H]1CCN(c2nccc(-c3cnn4ncccc34)n2)C1
remaining binding (JAK1 JH1; cell-free assay, competition with immobilised ligand; 1 µM): 100%

CCS(=O)(=O)c1cc2cc(C[C@](O)(CC(C)(C)c3ccc(F)cc3C(N)=O)C(F)(F)F)[nH]c2cn1
remaining binding (JAK1 JH2; cell-free assay, competition with immobilised ligand; 1 µM): 95%

CC1CCCN1c1nccc(-c2cnn3ncccc23)n1 (stereo not shown)
remaining binding (JAK1 JH1; cell-free assay, competition with immobilised ligand; 1 µM): 100%

Nc1cnc(N2CCc3cc(S(=O)(=O)Nc4c(F)cc(Cl)cc4F)cc(N4CCCC4=O)c32)nc1
remaining binding (JAK1 JH1; cell-free assay, competition with immobilised ligand; 1 µM): 100%

CN1CCN(c2ccc(Nc3nccc(-c4cccc([N+](=O)[O-])c4)n3)cc2C(F)(F)F)CC1
remaining binding (JAK1; binding; 10 µM): 0.25%

CN(C)c1nccc(-c2cnn3ncccc23)n1
remaining binding (JAK1 JH1; cell-free assay, competition with immobilised ligand; 1 µM): 69%

CS(=O)(=O)c1cc(C2(NC(=O)c3cncc4c3cnn4-c3ccc(F)cc3)CC2)ccn1
remaining binding (JAK1 JH1; cell-free assay, competition with immobilised ligand; 1 µM): 96%

Nc1ncc2c(n1)-c1c([nH]c3ccc(C#CC4CC4)cc13)CCCC2
remaining binding (JAK1 JH1; binding, competition with immobilised ligand; 1 µM): 100%

CC1=C(C#N)[C@@H](c2ccc3[nH]nc(C)c3c2)C(C#N)=C(c2ccc(Cl)cc2)N1
remaining binding (JAK1 JH1; cell-free assay, competition with immobilised ligand; 1 µM): 100%

O=C(c1ccc(Nc2nccc(-c3cc4ccccc4s3)n2)cc1)N1CCC(N2CCCC2)CC1
remaining binding (JAK1 JH1; binding, competition with immobilised ligand; 1 µM): 82%

C[C@H](c1cccc(C#N)c1)n1cc(Cl)cc(C(N)=O)c1=N
remaining binding (JAK1 JH1; cell-free assay, competition with immobilised ligand; 1 µM): 57%

O=C(c1ccc(Nc2ncc(Cl)c(-c3cc4ccccc4s3)n2)cc1)N1CCC(N2CCCC2)CC1
remaining binding (JAK1 JH2; binding, competition with immobilised ligand; 1 µM): 0.9%

CN(C)c1nccc(-c2cnc3ncccn23)n1
remaining binding (JAK1; binding; 1 µM): 67%

CCN1CCN(Cc2ccc(C(=O)Nc3ccc(C)c(Oc4ccc5c(c4)CC(=O)N5)c3)cc2C(F)(F)F)CC1
remaining binding (JAK1 JH2; binding, competition with immobilised ligand; 1 µM): 100%

N[C@H]1CCN(c2nccc(-c3cnn4ncccc34)n2)C1
remaining binding (JAK1; binding; 1 µM): 60%

O=C(Nc1c[nH]nc1C(=O)NC1CCNCC1)c1cc(F)cc(F)c1
remaining binding (JAK1 JH2; binding, competition with immobilised ligand; 1 µM): 82%

Cc1cnc(Nc2ccc(C(=O)N3CCC(N4CCCC4)CC3)cc2)nc1-c1cc2ccccc2s1
remaining binding (JAK1 JH2; binding, competition with immobilised ligand; 1 µM): 0%

CN(C(=O)c1ccccc1)c1cc(N(C)c2ccc3c(c2)CCc2ccc(C(=O)NCCN4CCOCC4)cc2C3=O)ccc1F
remaining binding (JAK1 JH2; cell-free assay, competition with immobilised ligand; 1 µM): 88%

CNC(=O)[C@@H]1CC[C@@H](n2c(-c3ccc4cnccc4c3)nc3ccc(C(=O)NCc4cccc(C(N)=O)c4)cc32)C1
remaining binding (JAK1 JH2; binding, competition with immobilised ligand; 1 µM): 60%
